Reference: ChEMBL document CHEMBL1138563, “Synthesis and in vitro antimicrobial activity of some novel substituted benzimidazole derivatives having potent activity against MRSA” (2009)
≈ marks a conversion by molar mass, not a printed value.

Experiments:
Assay type in all cases: functional
[1] = test system: Escherichia coli; test: Antimicrobial activity against Escherichia coli ATCC 25922 by tube dilution method
Summary of the method: (§1)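 Tube dilution MIC determination. Test agents and reference drugs are dissolved as a stock in 50% DMSO–water, then diluted 4-fold with culture medium plus inoculum. The first dilution (12.5% DMSO) is excluded from scoring. The read-out is the minimum inhibitory concentration.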

[2] = test system: Staphylococcus aureus; test: Antimicrobial activity against Staphylococcus aureus ATCC 25923 by tube dilution method
Summary of the method: (§2)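 Tube dilution MIC assay. Compounds and standard drugs were dissolved in 50% DMSO–water as stock. The stock was diluted 4-fold with culture medium plus bacterial suspension to give the starting test concentration. That initial tube contained 12.5% DMSO, so no data were taken from it. The MIC was then read across the dilution series.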

[3] = test system: Bacillus subtilis; test: Antimicrobial activity against Bacillus subtilis ATCC 6633 by tube dilution method; summary of the method: as §1
[4] = test system: Candida albicans; test: Antimicrobial activity against Candida albicans ATCC 10145 by tube dilution method; summary of the method: as §1
[5] = test system: Staphylococcus aureus; test: Antimicrobial activity against methicillin-resistant Staphylococcus aureus isolates by tube dilution method; summary of the method: as §2
[6] = test system: Staphylococcus aureus; test: Antimicrobial activity against methicillin-resistant Staphylococcus aureus ATCC […] by tube dilution method; summary of the method: as §2

| SMILES | MIC [1] [µg/mL] | MIC [2] [µg/mL] | MIC [3] [µg/mL] | MIC [4] [µg/mL] | MIC [5] [µg/mL] | MIC [6] [µg/mL] |
| --- | --- | --- | --- | --- | --- | --- |
| COc1ccc(-c2nc3cc(Cl)c(Cl)cc3n2C2CCCC2)cc1 | 50 (≈ 138 µM) | 25 (≈ 69.2 µM) | 50 (≈ 138 µM) | 6.25 (≈ 17.3 µM) | 25 (≈ 69.2 µM) | 25 (≈ 69.2 µM) |
| Nc1nc2cc(Cl)c(Cl)cc2n1C1CCCC1 | 50 (≈ 185 µM) | 3.12 (≈ 11.5 µM) | 6.25 (≈ 23.1 µM) | 6.25 (≈ 23.1 µM) | 6.25 (≈ 23.1 µM) | 6.25 (≈ 23.1 µM) |
| CC(=O)Oc1ccc(-c2nc3cc(Cl)c(Cl)cc3n2C2CCCC2)cc1 | 25 (≈ 64.2 µM) | 50 (≈ 128 µM) | 25 (≈ 64.2 µM) | 12.5 (≈ 32.1 µM) | 50 (≈ 128 µM) | 50 (≈ 128 µM) |
| Fc1ccc(-c2nc3cc(Cl)c(Cl)cc3[nH]2)cc1 | 50 (≈ 178 µM) | 3.12 (≈ 11.1 µM) | 6.25 (≈ 22.2 µM) | 6.25 (≈ 22.2 µM) | 3.12 (≈ 11.1 µM) | 3.12 (≈ 11.1 µM) |
| Clc1cc2ncn(C3CCCC3)c2cc1Cl | 50 (≈ 196 µM) | 6.25 (≈ 24.5 µM) | 12.5 (≈ 49 µM) | 12.5 (≈ 49 µM) | 6.25 (≈ 24.5 µM) | 6.25 (≈ 24.5 µM) |
| Clc1cc2nc(Cl)n(C3CCCC3)c2cc1Cl | 50 (≈ 173 µM) | 3.12 (≈ 10.8 µM) | 25 (≈ 86.3 µM) | 50 (≈ 173 µM) | 6.25 (≈ 21.6 µM) | 6.25 (≈ 21.6 µM) |
| CC(C)Nc1nc2cc(Cl)c(Cl)cc2n1C1CCCC1 | 50 (≈ 160 µM) | 50 (≈ 160 µM) | 50 (≈ 160 µM) | 50 (≈ 160 µM) | 50 (≈ 160 µM) | 50 (≈ 160 µM) |
| CCOc1cc2c(cc1Cl)nc(-c1ccc(OC(C)=O)cc1)n2C1CCCC1 | 50 (≈ 125 µM) | 50 (≈ 125 µM) | 25 (≈ 62.7 µM) | 6.25 (≈ 15.7 µM) | 50 (≈ 125 µM) | 50 (≈ 125 µM) |
| CCOc1cc2c(cc1Cl)nc(-c1ccc(Cl)cc1)n2C1CCCC1 | 50 (≈ 133 µM) | 50 (≈ 133 µM) | 25 (≈ 66.6 µM) | 25 (≈ 66.6 µM) | 50 (≈ 133 µM) | 50 (≈ 133 µM) |
| CCOc1cc2c(cc1Cl)nc(-c1cccc([N+](=O)[O-])c1)n2C1CCCC1 | 50 (≈ 130 µM) | 50 (≈ 130 µM) | 25 (≈ 64.8 µM) | 6.25 (≈ 16.2 µM) | 12.5 (≈ 32.4 µM) | 25 (≈ 64.8 µM) |
| COc1ccc(-c2nc3cc(Cl)ccc3n2C2CCCC2)cc1 | 25 (≈ 76.5 µM) | 50 (≈ 153 µM) | 25 (≈ 76.5 µM) | 12.5 (≈ 38.2 µM) | 50 (≈ 153 µM) | 50 (≈ 153 µM) |
| Fc1ccc(-c2nc3cc(Cl)ccc3n2C2CCCC2)cc1 | 25 (≈ 79.4 µM) | 25 (≈ 79.4 µM) | 12.5 (≈ 39.7 µM) | 12.5 (≈ 39.7 µM) | 25 (≈ 79.4 µM) | 25 (≈ 79.4 µM) |
| CC(C)(C)c1ccc(-c2nc3cc(Cl)ccc3n2C2CCCC2)cc1 | 25 (≈ 70.8 µM) | 50 (≈ 142 µM) | 50 (≈ 142 µM) | 12.5 (≈ 35.4 µM) | 6.25 (≈ 17.7 µM) | 12.5 (≈ 35.4 µM) |
| N#Cc1ccc(-c2nc3cc(Cl)ccc3n2C2CCCC2)cc1 | 50 (≈ 155 µM) | 50 (≈ 155 µM) | 50 (≈ 155 µM) | 6.25 (≈ 19.4 µM) | ≥ 50 | ≥ 50 |
| Clc1ccc2c(c1)nc(-c1ccc(OCc3ccccc3)cc1)n2C1CCCC1 | 50 (≈ 124 µM) | 3.12 (≈ 7.74 µM) | 50 (≈ 124 µM) | 25 (≈ 62 µM) | 6.25 (≈ 15.5 µM) | 6.25 (≈ 15.5 µM) |
| Clc1ccc(-c2nc3cc(Cl)ccc3n2C2CCCC2)cc1 | 25 (≈ 75.5 µM) | 50 (≈ 151 µM) | 25 (≈ 75.5 µM) | 25 (≈ 75.5 µM) | 50 (≈ 151 µM) | 50 (≈ 151 µM) |
| Fc1ccc(-c2nc3cc(Cl)c(Cl)cc3n2C2CCCC2)cc1 | 25 (≈ 71.6 µM) | 25 (≈ 71.6 µM) | 50 (≈ 143 µM) | 25 (≈ 71.6 µM) | 50 (≈ 143 µM) | 50 (≈ 143 µM) |
| Clc1ccc(-c2nc3cc(Cl)c(Cl)cc3[nH]2)cc1 | 50 (≈ 168 µM) | 3.12 (≈ 10.5 µM) | 50 (≈ 168 µM) | 12.5 (≈ 42 µM) | 3.12 (≈ 10.5 µM) | 3.12 (≈ 10.5 µM) |

| SMILES | MIC [1] [µg/mL] | MIC [2] [µg/mL] | MIC [3] [µg/mL] | MIC [4] [µg/mL] | MIC [5] [µg/mL] | MIC [6] [µg/mL] |
| --- | --- | --- | --- | --- | --- | --- |
| CC(C)(C)c1ccc(-c2nc3cc(Cl)c(Cl)cc3[nH]2)cc1 | 50 (≈ 157 µM) | 3.12 (≈ 9.77 µM) | 6.25 (≈ 19.6 µM) | 12.5 (≈ 39.2 µM) | 3.12 (≈ 9.77 µM) | 3.12 (≈ 9.77 µM) |
| Clc1cc2nc(-c3ccc4ccccc4c3)[nH]c2cc1Cl | 50 (≈ 160 µM) | 50 (≈ 160 µM) | 25 (≈ 79.8 µM) | 25 (≈ 79.8 µM) | 50 (≈ 160 µM) | 50 (≈ 160 µM) |
| O=[N+]([O-])c1cccc(-c2nc3cc(Cl)ccc3n2C2CCCC2)c1 | 50 (≈ 146 µM) | 50 (≈ 146 µM) | 25 (≈ 73.1 µM) | 12.5 (≈ 36.6 µM) | 50 (≈ 146 µM) | 50 (≈ 146 µM) |
| CC(C)(C)c1ccc(-c2nc3cc(Cl)c(Cl)cc3n2C2CCCC2)cc1 | 50 (≈ 129 µM) | 6.25 (≈ 16.1 µM) | 25 (≈ 64.5 µM) | 25 (≈ 64.5 µM) | 25 (≈ 64.5 µM) | 25 (≈ 64.5 µM) |
| Clc1cc2nc(-c3ccc4ccccc4c3)n(C3CCCC3)c2cc1Cl | 50 (≈ 131 µM) | 50 (≈ 131 µM) | 12.5 (≈ 32.8 µM) | 12.5 (≈ 32.8 µM) | 25 (≈ 65.6 µM) | 25 (≈ 65.6 µM) |
| Clc1ccc2c(c1)nc(-c1ccc3ccccc3c1)n2C1CCCC1 | 50 (≈ 144 µM) | 25 (≈ 72.1 µM) | 25 (≈ 72.1 µM) | 6.25 (≈ 18 µM) | 25 (≈ 72.1 µM) | 25 (≈ 72.1 µM) |
| CCOc1cc2c(cc1Cl)nc(-c1ccc(F)cc1)n2C1CCCC1 | 50 (≈ 139 µM) | 6.25 (≈ 17.4 µM) | 25 (≈ 69.7 µM) | 50 (≈ 139 µM) | 6.25 (≈ 17.4 µM) | 6.25 (≈ 17.4 µM) |
| Nc1nc2cc(Cl)ccc2n1C1CCCC1 | 50 (≈ 212 µM) | 25 (≈ 106 µM) | 25 (≈ 106 µM) | 25 (≈ 106 µM) | 50 (≈ 212 µM) | 50 (≈ 212 µM) |
| Clc1ccc2c(c1)ncn2C1CCCC1 | ≥ 50 | 50 (≈ 227 µM) | 50 (≈ 227 µM) | 50 (≈ 227 µM) | 50 (≈ 227 µM) | 50 (≈ 227 µM) |
| Clc1cc2nc(Br)n(C3CCCC3)c2cc1Cl | 50 (≈ 150 µM) | 3.12 (≈ 9.34 µM) | 25 (≈ 74.8 µM) | 25 (≈ 74.8 µM) | 6.25 (≈ 18.7 µM) | 6.25 (≈ 18.7 µM) |
| CC(=O)Oc1ccc(-c2nc3cc(Cl)ccc3n2C2CCCC2)cc1 | 50 (≈ 141 µM) | 50 (≈ 141 µM) | 50 (≈ 141 µM) | 50 (≈ 141 µM) | 50 (≈ 141 µM) | 50 (≈ 141 µM) |
| Clc1ccc(-c2nc3cc(Cl)c(Cl)cc3n2C2CCCC2)cc1 | 50 (≈ 137 µM) | 50 (≈ 137 µM) | 25 (≈ 68.4 µM) | 12.5 (≈ 34.2 µM) | 50 (≈ 137 µM) | 50 (≈ 137 µM) |
| CN(C)c1ccc(-c2nc3cc(Cl)ccc3n2C2CCCC2)cc1 | 50 (≈ 147 µM) | 12.5 (≈ 36.8 µM) | 25 (≈ 73.6 µM) | 12.5 (≈ 36.8 µM) | 25 (≈ 73.6 µM) | 25 (≈ 73.6 µM) |
| CC1(C)S[C@@H]2[C@H](NC(=O)[C@H](N)c3ccccc3)C(=O)N2[C@H]1C(=O)O [AMPICILLIN] | – | 0.78 (≈ 2.23 µM) | – | – | 50 (≈ 143 µM) | 50 (≈ 143 µM) |
| O=C(O)c1cn(C2CC2)c2cc(N3CCNCC3)c(F)cc2c1=O [CIPROFLOXACIN] | – | 0.78 (≈ 2.35 µM) | 0.09 (≈ 0.272 µM) | – | 12.5 (≈ 37.7 µM) | – |
| OC(Cn1cncn1)(Cn1cncn1)c1ccc(F)cc1F [FLUCONAZOLE] | – | – | – | 1.56 (≈ 5.09 µM) | – | – |
| CC1(C)S[C@@H]2[C@H](NC(=O)[C@H](N)c3ccccc3)C(=O)N2[C@H]1C(=O)OCOC(=O)[C@@H]1N2C(=O)C[C@H]2S(=O)(=O)C1(C)C [SULTAMICILLIN] | – | 0.39 (≈ 0.656 µM) | 0.78 (≈ 1.31 µM) | – | 25 (≈ 42 µM) | 25 (≈ 42 µM) |
